Source: ChEMBL document CHEMBL3421570, “Combinatorial Libraries As a Tool for the Discovery of Novel, Broad-Spectrum Antibacterial Agents Targeting the ESKAPE Pathogens” (J Med Chem, 2015)
Values after ≈ are worked out from the molar mass of the structure shown. Active and inactive are the calls of the source. The rule behind the calls is not given here.

Assays:
Acinetobacter baumannii [1] = assay: Antibiofilm activity against Acinetobacter baumannii incubated for 24 hrs followed by biofilm resuspension in PBS and measured after 24 hrs; type: functional
Outline: (§1)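 Biofilms grown 24 h in 96-well plates from overnight cultures standardized to OD600 0.5 in fresh medium (human serum only for S. aureus; TSB for Gram-positives, LB for Gram-negatives). Medium then replaced with fresh medium containing a concentration range above and below MIC, 37°C overnight. After 24 h biofilm resuspended in PBS, serially diluted, plated in duplicate, CFU counted after 24 h at 37°C. Activity relative to untreated; three technical replicates; MBEC50 reported.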

[2] = Selectivity index, ratio of IC50 for human A549 cells to MIC for Enterobacter cloacae
Enterobacter cloacae [3] = assay: Antimicrobial activity against Enterobacter cloacae assessed as inhibition of microbial growth at 45 uM after 24 hrs; type: functional, organism-based
Outline: (§2)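 Broth microdilution single-concentration read: overnight cultures diluted 1:1000, compound in DMF (≤2.0%) added, 37°C for 24 h, growth inhibition scored visually by lack of turbidity; triplicate. Gram-positives grown in TSB, Gram-negatives in LB.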

Staphylococcus aureus [4] = assay: Induction of spontaneous mutation in Staphylococcus aureus at 2 to 10 MIC; type: functional, organism-based
Acinetobacter baumannii [5] = assay: Antimicrobial activity against Acinetobacter baumannii assessed as inhibition of microbial growth at 45 uM after 24 hrs; type: functional, organism-based; outline: as §2
Staphylococcus aureus [6] = assay: Antimicrobial activity against Staphylococcus aureus assessed as inhibition of microbial growth at 45 uM after 24 hrs; type: functional, organism-based; outline: as §2
Acinetobacter baumannii [7] = assay: Ratio of MIC for Acinetobacter baumannii measured after 8 cycle passage to MIC for wild type Acinetobacter baumannii; type: functional
Staphylococcus aureus [8] = assay: Bactericidal activity against methicillin-resistant Staphylococcus aureus at MIC measured after drug wash out after 120 mins by time kill assay; type: functional
Outline: (§3)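 MRSA from stationary phase was regrown 3 h in TSB and seeded at OD600 0.5. […] After 120 min, cells were centrifuged and washed, serially diluted and plated for CFU. Percent recovery is relative to no-drug controls.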

Acinetobacter baumannii [9] = assay: Bactericidal activity against Acinetobacter baumannii after 24 hrs; type: functional
Pseudomonas aeruginosa [10] = assay: Bactericidal activity against Pseudomonas aeruginosa after 24 hrs; type: functional
Enterococcus faecium [11] = assay: Bactericidal activity against Enterococcus faecium after 24 hrs; type: functional
Acinetobacter baumannii [12] = assay: Induction of spontaneous mutation in Acinetobacter baumannii at 2 to 10 MIC; type: functional, organism-based
Klebsiella pneumoniae [13] = assay: Bactericidal activity against Klebsiella pneumoniae after 24 hrs; type: functional
Klebsiella pneumoniae [14] = assay: Antimicrobial activity against Klebsiella pneumoniae assessed as inhibition of microbial growth at 45 uM after 24 hrs; type: functional, organism-based; outline: as §2
[15] = Induction of hemolysis in human RBC at 10 uM incubated for 15 mins; type: cell-based, Erythrocyte; conditions: red blood cells, read-out: Activity
Outline: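 Human RBCs from whole blood, resuspended 20% v/v in HA buffer (NaCl, CaCl2), compound 10 μM, 15 min at 37°C. Centrifuged 5,500 g for 1 min, supernatant OD543 read. Percent hemolysis against DMF vehicle (0%) and 1.0% Triton X-100 (100%); triplicate.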

Staphylococcus aureus [16] = assay: Antibiofilm activity against Staphylococcus aureus incubated for 24 hrs followed by biofilm resuspension in PBS and measured after 24 hrs; type: functional; outline: as §1
Enterobacter cloacae [17] = assay: Induction of spontaneous mutation in Enterobacter cloacae at 2 to 10 MIC; type: functional, organism-based
Enterobacter cloacae [18] = assay: Ratio of MIC for Enterobacter cloacae measured after 8 cycle passage to MIC for wild type Enterobacter cloacae; type: functional
Acinetobacter baumannii [19] = assay: Antimicrobial activity against Acinetobacter baumannii assessed as inhibition of microbial growth after 24 hrs; type: functional
Outline: (§4)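 Broth microdilution against multidrug-resistant clinical ESKAPE isolates. Overnight cultures (TSB for Gram-positives, LB for Gram-negatives) diluted 1:1000 in fresh medium, compound in DMF (≤2.0% DMF) added at decreasing concentrations, 37°C.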

Klebsiella pneumoniae [20] = assay: Induction of spontaneous mutation in Klebsiella pneumoniae at 2 to 10 MIC; type: functional, organism-based
[21] = Cytotoxicity against human A549 cells assessed as cell viability recovery up to 100 uM after 48 hrs by MTT assay; type: cell-based; conditions: read-out: Activity
Outline: (§5)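 A549 cells grown in F-12K with L-glutamine, 10% FBS, 1% penicillin-streptomycin, seeded at 1.0 × 10^5 ml−1, allowed to adhere 24 h (37°C, 5% CO2), then exposed to compound in 45% w/v (2-hydroxypropyl)-β-cyclodextrin vehicle for 48 h. MTT 4 h, formazan solubilized in DMSO, absorbance 540 nm. Percent recovery versus vehicle-only; IC50 derived; at least three independent experiments.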

[22] = Selectivity index, ratio of IC50 for human A549 cells to MIC for Klebsiella pneumoniae
Klebsiella pneumoniae [23] = assay: Ratio of MIC for Klebsiella pneumoniae measured after 8 cycle passage to MIC for wild type Klebsiella pneumoniae; type: functional
Enterococcus faecium [24] = assay: Antimicrobial activity against Enterococcus faecium assessed as inhibition of microbial growth after 24 hrs; type: functional; outline: as §4
[25] = Selectivity index, ratio of IC50 for human A549 cells to MIC for Staphylococcus aureus
Pseudomonas aeruginosa [26] = assay: Induction of spontaneous mutation in Pseudomonas aeruginosa at 2 to 10 MIC; type: functional, organism-based; conditions: 2 to 10 x MIC
Klebsiella pneumoniae [27] = assay: Antimicrobial activity against Klebsiella pneumoniae assessed as inhibition of microbial growth after 24 hrs; type: functional; outline: as §4
Pseudomonas aeruginosa [28] = assay: Antimicrobial activity against Pseudomonas aeruginosa assessed as inhibition of microbial growth at 45 uM after 24 hrs; type: functional, organism-based; outline: as §2
[29] = Cytotoxicity against human A549 cells assessed as cell viability recovery at 225 uM after 48 hrs by MTT assay; type: cell-based; conditions: read-out: Activity; outline: as §5
Pseudomonas aeruginosa [30] = assay: Antimicrobial activity against Pseudomonas aeruginosa assessed as inhibition of microbial growth after 24 hrs; type: functional; outline: as §4
Staphylococcus aureus [31] = assay: Effect on bacterial density of methicillin-resistant Staphylococcus aureus at MIC measured over 2 hrs period by time kill assay; type: functional, organism-based
Staphylococcus aureus [32] = assay: Bactericidal activity against methicillin-resistant Staphylococcus aureus assessed as cell survival recovery at MIC measured after drug wash out after 120 mins by time kill assay; type: functional; outline: as §3
Staphylococcus aureus [33] = assay: Antimicrobial activity against Staphylococcus aureus USA300 strain FPR3757 infected in mouse model of lethal peritonitis assessed as mouse survival at 2 uM, im dosed 1 hr post infection and measured after 5 days post infection; type: functional, organism-based
Outline: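 Mice, six per group, infected i.p. with 1 × 10^8 CFU ml−1 S. aureus USA300 FPR3757 in PBS with 5% mucin. Compound given i.m. at 2 μM 1 h later; vehicle 45% w/v (2-hydroxypropyl)-β-cyclodextrin in water i.v.; vancomycin i.v. as control. Monitored twice daily for 5 days, pre-moribund animals euthanized. Survival compared by log-rank test.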

Staphylococcus aureus [34] = assay: Antimicrobial activity against Staphylococcus aureus assessed as inhibition of microbial growth after 24 hrs; type: functional; outline: as §4
Enterobacter cloacae [35] = assay: Antibiofilm activity against Enterobacter cloacae incubated for 24 hrs followed by biofilm resuspension in PBS and measured after 24 hrs; type: functional; outline: as §1
Enterobacter cloacae [36] = assay: Bactericidal activity against Enterobacter cloacae after 24 hrs; type: functional
[37] = Selectivity index, ratio of IC50 for human A549 cells to MIC for Enterococcus faecium
Enterococcus faecium [38] = assay: Antimicrobial activity against Enterococcus faecium assessed as inhibition of microbial growth at 45 uM after 24 hrs; type: functional, organism-based; outline: as §2
Klebsiella pneumoniae [39] = assay: Antibiofilm activity against Klebsiella pneumoniae incubated for 24 hrs followed by biofilm resuspension in PBS and measured after 24 hrs; type: functional; outline: as §1
Enterococcus faecium [40] = assay: Antibiofilm activity against Enterococcus faecium incubated for 24 hrs followed by biofilm resuspension in PBS and measured after 24 hrs; type: functional; outline: as §1
[41] = Selectivity index, ratio of IC50 for human A549 cells to MIC for Pseudomonas aeruginosa
Enterobacter cloacae [42] = assay: Antimicrobial activity against Enterobacter cloacae assessed as inhibition of microbial growth after 24 hrs; type: functional; outline: as §4
Staphylococcus aureus [43] = assay: Ratio of MIC for Staphylococcus aureus measured after 8 cycle passage to MIC for wild type Staphylococcus aureus; type: functional
Enterococcus faecium [44] = assay: Induction of spontaneous mutation in Enterococcus faecium at 2 to 10 MIC; type: functional, organism-based
Pseudomonas aeruginosa [45] = assay: Antibiofilm activity against Pseudomonas aeruginosa incubated for 24 hrs followed by biofilm resuspension in PBS and measured after 24 hrs; type: functional; outline: as §1
[46] = Selectivity index, ratio of IC50 for human A549 cells to MIC for Acinetobacter baumannii
A549 = assay: Cytotoxicity against human A549 cells after 48 hrs by MTT assay; type: cell-based; conditions: A549, 48 h; outline: as §5

CCCC[C@H]1CN(CCCC[C@H]2CNC(=N)N2CCc2cccc(C(F)(F)F)c2)C(=N)N1CCCCC1CCCCC1
MBEC50 (Acinetobacter baumannii [1]): 16 µM | Selectivity Index [2]: 82 | growth inhibition (GI) (Enterobacter cloacae [3]): Active | Activity (Staphylococcus aureus [4]): inactive | growth inhibition (GI) (Acinetobacter baumannii [5]): Active | growth inhibition (GI) (Staphylococcus aureus [6]): Active | Ratio (Acinetobacter baumannii [7]): <=8 | fold change (FC) (Staphylococcus aureus [8]): 2.5 | MBC90 (Acinetobacter baumannii [9]): 2.8 µM (≈ 1.65 µg/mL) | MBC90 (Pseudomonas aeruginosa [10]): 2.3 µM (≈ 1.36 µg/mL) | MBC90 (Enterococcus faecium [11]): 1.7 µM (≈ 1 µg/mL) | Activity (Acinetobacter baumannii [12]): inactive | MBC90 (Klebsiella pneumoniae [13]): 4 µM (≈ 2.36 µg/mL) | growth inhibition (GI) (Klebsiella pneumoniae [14]): Active | hemolysis at 0.25 h, 10 µM [15]: 0.34% | MBEC50 (Staphylococcus aureus [16]): 2.2 µM | Activity (Enterobacter cloacae [17]): inactive | Ratio (Enterobacter cloacae [18]): <=8 | MIC (Acinetobacter baumannii [19]): 1.5 µM | Activity (Klebsiella pneumoniae [20]): inactive | viability at 48 h [21]: > 65% | Selectivity Index [22]: 82 | Ratio (Klebsiella pneumoniae [23]): <=8 | MIC (Enterococcus faecium [24]): 1.5 µM | Selectivity Index [25]: 82 | Activity (Pseudomonas aeruginosa [26]): inactive | MIC (Klebsiella pneumoniae [27]): 1.5 µM | growth inhibition (GI) (Pseudomonas aeruginosa [28]): Active | viability at 48 h, 225 µM [29]: > 50% | MIC (Pseudomonas aeruginosa [30]): 1.5 µM | Activity (Staphylococcus aureus [31]): inactive | Survival (Staphylococcus aureus [32]): 0.2% | Activity (Staphylococcus aureus [33]): Active | MIC (Staphylococcus aureus [34]): 1.5 µM | MBEC50 (Enterobacter cloacae [35]): 13 µM | MBC90 (Enterobacter cloacae [36]): 4.1 µM (≈ 2.42 µg/mL) | Selectivity Index [37]: 82 | growth inhibition (GI) (Enterococcus faecium [38]): Active | MBEC50 (Klebsiella pneumoniae [39]): 4.7 µM | MBEC50 (Enterococcus faecium [40]): 29 µM | Selectivity Index [41]: 82 | MIC (Enterobacter cloacae [42]): 1.5 µM | Ratio (Staphylococcus aureus [43]): 2 | Activity (Enterococcus faecium [44]): inactive | MBEC50 (Pseudomonas aeruginosa [45]): 31 µM | Selectivity Index [46]: 82 | IC50 (A549): 125 µM
